Legend:
[1] = molecular target: PbIMPDH-B Phe411 substituted with Tyr (Penicillium brevicompactum, UniProt F1DBB2, F415Y); experiment: MPA inhibition of PbIMPDH-B variant 411*; assay type: biochemical
[2] = molecular target: PbIMPDH-A (IMPDH-A from Penicillium brevicompactum) (Penicillium brevicompactum, UniProt A0A9W9QLZ9); experiment: IMPDH enzyme assay; assay type: biochemical
[3] = system: AnImdA, PcIMPDH-A and PcIMPDH-B; experiment: MPA inhibition of the MPA-sensitive fungal IMPDHs; assay type: biochemical; conditions: range over AnImdA
[4] = molecular target: PbIMPDH-A Tyr411 substituted with Phe (Penicillium brevicompactum, UniProt A0A9W9QLZ9, Y425F); experiment: MPA inhibition of PbIMPDH-A variant 411*; assay type: biochemical; conditions: read-out: IC50, 411*, PbIMPDH-A Tyr411 to Phe
[5] = molecular target: AnImdA Tyr411 substituted with Phe (Aspergillus nidulans, UniProt C8V6R6, Y186F); experiment: MPA inhibition of AnImdA variant 411*; assay type: biochemical
[6] = system: P. chrysogenum; experiment: Spot assay to determine sensitivity towards MPA; assay type: cell-based, Penicillium chrysogenum; conditions: CYA plates with 200 μg/ml MPA (method) / 6.2 μM MPA (legend of Figure 2A), 25°C
In short: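 Strain IBT5857 spores harvested into sterile water. 10-fold serial dilutions spotted onto CYA with or without MPA, most concentrated spot ~10⁶ spores. MPA stock was 25 mg/ml in methanol, and every plate held 0.8% (v/v) methanol. Stock and plates were made just before spotting to avoid MPA degradation. Grown at 25°C; growth of dilution series scored.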

[7] = molecular target: PbIMPDH-B (IMPDH-B from P. brevicompactum) (Penicillium brevicompactum, UniProt F1DBB2); experiment: biochemical
PbIMPDH-B (IMPDH-B from P. brevicompactum), sequence (F1DBB2 whole entry): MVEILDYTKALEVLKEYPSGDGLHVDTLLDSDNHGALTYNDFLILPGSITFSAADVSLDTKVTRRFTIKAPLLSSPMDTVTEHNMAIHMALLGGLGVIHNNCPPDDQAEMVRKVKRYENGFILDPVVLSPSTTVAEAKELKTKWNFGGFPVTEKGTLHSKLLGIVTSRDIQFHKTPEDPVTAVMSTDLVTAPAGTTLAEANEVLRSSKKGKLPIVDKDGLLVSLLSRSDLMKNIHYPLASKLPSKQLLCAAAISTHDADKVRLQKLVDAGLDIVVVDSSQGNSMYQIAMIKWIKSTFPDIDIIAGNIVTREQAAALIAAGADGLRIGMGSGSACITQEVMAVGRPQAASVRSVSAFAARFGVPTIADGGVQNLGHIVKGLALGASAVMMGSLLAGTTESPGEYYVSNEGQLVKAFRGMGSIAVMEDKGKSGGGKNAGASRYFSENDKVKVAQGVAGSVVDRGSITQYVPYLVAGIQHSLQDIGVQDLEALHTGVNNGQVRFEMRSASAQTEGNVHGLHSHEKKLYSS

[8] = molecular target: AnImdA (IMPDH from Aspergillus nidulans) (Aspergillus nidulans, UniProt C8V6R6); experiment: biochemical
[9] = system: E. coli ΔguaB expressing PbIMPDH-B; experiment: Bacterial complementation assay with MPA; assay type: cell-based; conditions: 100 μM MPA, no guanosine
In short: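 E. coli BL21(DE3) ΔguaB host (no endogenous IMPDH) carrying N-terminal His6-tagged fungal IMPDH on a pET28-derived vector. Overnight LB cultures with 25 μg/ml kanamycin; 1:20 serial dilutions spotted on M9 minimal medium with 0.5% casamino acids, 100 μg/ml L-tryptophan, 0.1% thiamin, kanamycin, 66 μM IPTG, ± 100 μM MPA; guanosine plates get 50 μg/ml. Incubated overnight at 37°C, then at room temperature; growth scored.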

[10] = cited from earlier work
[11] = molecular target: PcIMPDH-A (IMPDH-A from Penicillium chrysogenum) (Penicillium chrysogenum, UniProt B6HC24); experiment: biochemical
[12] = system: Imd2; conditions: Imd2 from Saccharomyces cerevisiae; cited from earlier work
[13] = molecular target: PcIMPDH-B (IMPDH-B from P. chrysogenum) (Penicillium chrysogenum, UniProt B6H451); experiment: biochemical
[14] = system: Imd3; conditions: Imd3 from Saccharomyces cerevisiae; cited from earlier work
[15] = system: NC(=O)c1ccc[n+]([C@@H]2O[C@H](COP(=O)([O-])OP(=O)(O)OC[C@H]3O[C@@H](n4cnc5c(N)ncnc54)[C@H](O)[C@@H]3O)[C@@H](O)[C@H]2O)c1; experiment: cells, lysate or membranes named; conditions: pH 8.0

PbIMPDH-B Phe411 substituted with Tyr, sequence (F1DBB2 whole entry F415Y): as the sequence (F1DBB2 whole entry) above, with F415Y counted along it

What does the source list for `COc1c(C)c2c(c(O)c1C/C=C(\C)CCC(=O)O)C(=O)OC2` [MPA, mycophenolic acid]?
IC50 [1]: 25000 ± 2000 nM; fold more resistant to MPA ([2]; PbIMPDH-A versus IMPDHs from the other filamentous fungi): 10 fold; IC50 ([2]; read-out: IC50 (MPA), WT PbIMPDH-A, saturating IMP, half-saturating NAD^+, 25°C): 430 ± 30 nM; IC50 [3]: 26 to 60 nM; IC50 [4]: 160 ± 20 nM; IC50 [5]: 26 ± 2 nM; sensitivity towards MPA (growth of spore dilutions) [6]: more resistant to MPA than A. nidulans; IC50 [7]: 27000 ± 9000 nM; IC50 [8]: 26 ± 2 nM; growth on minimal media with MPA [9]: resistant; increase of IMP concentrations in the presence of MPA [10]: 10-35 fold; IC50 [11]: 36 ± 4 nM; IC50 [12]: 70000 nM; IC50 [13]: 60 ± 10 nM; IC50 [14]: 500 nM

With `NC(=O)c1ccc[n+]([C@@H]2O[C@H](COP(=O)([O-])OP(=O)(O)OC[C@H]3O[C@@H](n4cnc5c(N)ncnc54)[C@H](O)[C@@H]3O)[C@@H](O)[C@H]2O)c1` [NAD^+, nicotinamide adenine dinucleotide] as the compound, how does the Km ([7]; read-out: KM (NAD^+), PbIMPDH-B) read?
Its Km is 790 ± 140 µM.

Which Km ([15]; other: AnImdA) does the source give for “AnImdA (IMPDH from Aspergillus nidulans) (Aspergillus nidulans FGSC A4)” here?
Its Km is 170 ± 70 µM.

What about the kcat/Km ([15]; other: AnImdA) of the same compound?
The kcat/Km was 4,400 ± 100 M^−1s^−1.

For “PcIMPDH-A (IMPDH-A from Penicillium chrysogenum) (Penicillium rubens Wisconsin 54-1255)”, which Km ([15]; other: PcIMPDH-A) is on record?
The Km was 290 ± 60 µM.

And the kcat/Km ([15]; other: PcIMPDH-A)?
Its kcat/Km is 2900 ± 300 M⁻¹ s⁻¹.

What does the source list for “PcIMPDH-B (IMPDH-B from P. chrysogenum) (Penicillium rubens Wisconsin 54-1255)”?
Km ([15]; other: PcIMPDH-B): 640 ± 130 µM; kcat/Km ([15]; other: PcIMPDH-B): 11 ± 6 M⁻¹ s⁻¹
